Hits are enriched below; roughly 1.8% of the tested compounds scored in any of these assays.
CHRM5 agonist: agonists of human muscarinic M5 receptor (CHRM5) | activation, % at 3 µM | 0.19% of 360,000 active | CHO-K1 hM5 cells, Fluo-8 calcium fluorescence; 0% DMSO wells, 100% maximal acetylcholine response | P08912;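 active means activation above the run's mean over test compounds plus 3 SD, cut at about 23% in these data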;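 further: signal is peak over basal fluorescence ratio across the kinetic read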
Target sequence (P08912 whole entry, looked up): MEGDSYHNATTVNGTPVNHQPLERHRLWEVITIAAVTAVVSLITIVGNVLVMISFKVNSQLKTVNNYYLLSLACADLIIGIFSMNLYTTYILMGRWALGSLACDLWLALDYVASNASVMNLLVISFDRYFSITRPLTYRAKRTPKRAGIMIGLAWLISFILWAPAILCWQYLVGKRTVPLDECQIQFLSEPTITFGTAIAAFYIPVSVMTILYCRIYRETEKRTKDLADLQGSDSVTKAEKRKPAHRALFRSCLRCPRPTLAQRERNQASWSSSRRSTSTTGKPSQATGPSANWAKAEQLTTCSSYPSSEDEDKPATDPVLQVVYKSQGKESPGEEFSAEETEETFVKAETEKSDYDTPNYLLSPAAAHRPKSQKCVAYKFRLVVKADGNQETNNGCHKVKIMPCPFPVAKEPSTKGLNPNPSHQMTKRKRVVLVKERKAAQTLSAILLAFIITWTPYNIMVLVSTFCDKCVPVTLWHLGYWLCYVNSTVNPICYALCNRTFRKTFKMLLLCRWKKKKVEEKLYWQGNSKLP
CHRM5 PAM: positive allosteric modulators of human muscarinic M5 receptor | activation, % at 3 µM | AID 624038 | 0.3% of 360,000 active | CHO-K1 hM5, Fluo-8 calcium, ACh EC20 PAM; 0% = ACh EC20, 100% = ACh EC100;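 active means activation above the run cutoff, the mean activation of all test compounds plus 3 SD, cut at about 18% in these data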
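System: CHO-K1 hM5 cells. Reagent: acetylcholine, EC20 level. Compound dosing: single dose, 3 µM nominal final test concentration. Timing: Post-acetylcholine fluorescence recording 140 s. Detection: Fluo-8 calcium fluorescence. Read-out: % activation, ACh-normalized. Benchmarks: ACh EC20 and EC100 wells. Repeats: singlicate, one well per test compound.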
M5 antag: CHRM5 antagonism in calcium assay | CHO-hM5 cells, Fluo-8 calcium fluorescence, ACh EC80 | 0.59% of 360,000 active | inhibition, % at 3 µM;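 active means inhibition above a per-plate cutoff, the mean of that plate's test compounds plus 3 SD, cut at about 27% in these data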;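 further: 0% = acetylcholine EC80 with DMSO and 100% = DMSO without agonist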
M4 PAM: positive allosteric modulators of human muscarinic M4 receptor; P08173; activation, % at 3 µM; 0.4% of 360,000 active; CHO-K1 hM4/Gqi5, Fluo-8 calcium fluorescence, ACh EC20; 0% = ACh EC20, 100% = maximal ACh;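 active means activation above its plate's cutoff, the mean activation of sample wells plus 3 SD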
M4 ag: agonists of human muscarinic M4 receptor (CHRM4) | activation, % at 3 µM | 0.14% of 360,000 active | P08173 | CHO-K1 hM4/Gqi5, Fluo-8 calcium fluorescence; vehicle 0%, full acetylcholine response 100%;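 active means activation above the run mean over all test wells plus 3 SD, cut at about 32% in these data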;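 further: peak over basal fluorescence ratio per well then scaled between controls; 0% = DMSO wells and 100% = acetylcholine at EC100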
CHRM4 antagonist: antagonists of human muscarinic M4 receptor (CHRM4); 0.73% of 360,000 active; CHO-hM4 cells, ACh EC80, Fluo-8 calcium fluorescence; AID 624125; inhibition, % at 3 µM;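 active means inhibition above its plate's cutoff, the mean inhibition of sample wells plus 3 SD, cut at about 27% in these data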;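 further: 0% = acetylcholine EC80 with DMSO and 100% = DMSO without agonist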
Active calls of the source: *.

SMILES | CHRM5 agonist | CHRM5 PAM | M5 antag | M4 PAM | M4 ag | CHRM4 antagonist
COc1ccc(-c2nc3ccccc3nc2-c2ccc(OC)c(OC)c2)cc1OC | -13 | -7 | 39* | 0 | 8 | -1
COc1ccc(CCNc2nc(C)nc3c2oc2ccccc23)cc1OC | 7 | -21 | 33* | -17 | 21 | 23
COc1ccc(CCN2C(=O)C(Oc3ccccc3C)C2c2ccc3c(c2)OCO3)cc1OC (configuration not stated) | -1 | -16 | 11 | -6 | 5 | 29*
COc1ccc(/C=C2\CCc3c2nc2ccccc2c3C(=O)O)cc1OC | 5 | -9 | 0 | 6 | 4 | -18
CC(=O)c1cccc(NC(=O)COC(=O)C2=COCCO2)c1 | -4 | -3 | 14 | -6 | 0 | 14
O=C(COc1ccc(Nc2ccccc2)cc1)OCC(=O)N1CCCCC1 | 0 | -3 | -1 | -11 | 7 | 5
COC(=O)c1cccc(N2C(=O)C[C@](Sc3ccc(C)cc3)(C(=O)OC)[C@H]2c2ccccc2)c1 | -1 | -16 | 5 | -12 | 16 | 27*
COCCCN1CN(S(=O)(=O)c2ccc(C)cc2C)c2nc3ccccc3nc21 | 0 | 21* | -7 | 4 | 4 | -9
CCOc1ccc(C(=O)Nc2ccc(N3CCN(C(C)=O)CC3)cc2)cc1[N+](=O)[O-] | 1 | -3 | 4 | -3 | 3 | -2
O=C(CN1CCCC1)N1c2ccccc2Sc2ccccc21 | -10 | -14 | 59* | -25 | 0 | 61*
O=C(NCC(c1ccco1)N1CCCC1)c1cccc(NS(=O)(=O)c2ccccc2)c1 (configuration not stated) | -8 | -7 | 7 | -18 | 1 | 74*
CN(NC(=O)C(=O)NCc1ccco1)C(=O)Nc1ccc(Cl)cc1 | 11 | -20 | 37* | 4 | 18 | 8
Cc1ccc(N(C(=O)c2csnn2)C(C(=O)NC2CCCCC2)c2cccnc2)cc1C (configuration not stated) | -3 | 1 | -5 | 7 | 1 | -24
O=C(Nc1ccc([N+](=O)[O-])cc1)Nc1ccc(OC(F)F)c(Cl)c1 | 8 | -19 | 33* | -13 | 11 | 17
CN1CCN(CC#CCC(O)(c2ccccc2)c2ccccc2)CC1 | -3 | 8 | -11 | 6 | 1 | 0
CNc1cc(C)nc(N2CCOCC2)n1 | -3 | -18 | 29* | -15 | 12 | 3
CN(C(=O)c1cccc(NC(=O)Cc2ccc(NC(=O)C3CCCN(S(=O)(=O)c4cccc([N+](=O)[O-])c4)C3)cc2)c1)C1CCCCC1 (configuration not stated) | 0 | 0 | -7 | -4 | 1 | -3
Cc1ccc(-c2nc3cccnc3o2)cc1NC(=O)COc1ccc(C(C)(C)C)cc1 | 1 | -13 | 27* | -9 | 10 | 25
O=C(CSc1nccn1-c1ncc(C(F)(F)F)cc1Cl)c1ccc(Br)cc1 | -2 | 22* | 19 | 8 | 1 | -6
CC(O)(c1cccc(F)c1)c1nc(-c2cccc3cccnc23)cs1 (configuration not stated) | -1 | -5 | 2 | 2 | 0 | -14
c1ccc(-c2nc3ccccc3[nH]2)cc1 | 1 | 1 | -7 | -1 | 1 | -4
CC(NC(=O)CCNS(=O)(=O)c1ccccc1)c1ccccc1 (configuration not stated) | -5 | -1 | 5 | 22* | 0 | 10
Nc1cc(N)cc(-c2nc3ccccc3[nH]2)c1 | 0 | 5 | -5 | 9 | 0 | 26*
CCCCCCCCCCCCCCCC[N+](C)(C)CC | -1 | -19 | 77* | -18 | 1 | 52*
CC(c1cccs1)N(Cc1ccco1)C(=S)Nc1ccccc1Cl (configuration not stated) | 0 | -1 | 5 | 10 | 1 | -1
SMILES | CHRM5 agonist | CHRM5 PAM | M5 antag | M4 PAM | M4 ag | CHRM4 antagonist
CC(=O)NCCNC(=O)c1ccc(NC2=NC3CS(=O)(=O)CC3S2)cc1 (configuration not stated) | 3 | 27* | 29* | 9 | 4 | 9
CC(C)N1CC(C(=O)Nc2ccc(F)c(Cl)c2)CC1=O (configuration not stated) | 2 | -2 | 0 | -4 | 1 | 6
CCC(C(=O)NCCc1c[nH]c2ccc(C)cc12)c1ccccc1 (configuration not stated) | 1 | -4 | 1 | 0 | 2 | -18
COc1cccc(NC(=S)N(Cc2ccc(C(=O)O)cc2)Cc2ccc(OC)c(OC)c2)c1 | 3 | 3 | -3 | 20* | 1 | 9
c1ccc(CNc2nc(NCc3ccccc3)c3sccc3n2)cc1 | 32* | -21 | 44* | -16 | 89* | 71*
CCN(C(=O)c1ccc(Cl)cc1[N+](=O)[O-])c1ccccc1C | -9 | -1 | 3 | -10 | 1 | 5
CC(N=C1NS(=O)(=O)c2ccccc21)C(=O)OCC(=O)N(C)C1CCS(=O)(=O)C1 (configuration not stated) | -1 | -13 | 11 | 4 | 1 | 0
COc1ccc(-c2nn(-c3ccccc3)cc2CNC[C@H]2O[C@@H](n3cnc4c(=O)[nH]c(N)nc43)[C@H](O)[C@@H]2O)cc1 | 1 | 10 | 0 | 15 | 0 | -7
Cc1ccc(S(=O)(=O)NNC(=O)CC#N)cc1 | 0 | 21* | -15 | 15 | 1 | -6
C[C@@H]1CN([C@H](C)CO)C(=O)CCCn2nncc2CO[C@@H]1CN(C)S(=O)(=O)c1cccs1 | -2 | -6 | 16 | 7 | 0 | -20
Cc1noc(C)c1CSCC(=O)N(CC(C)C)c1c(N)n(Cc2ccccc2)c(=O)[nH]c1=O | 0 | -4 | 7 | 8 | 0 | -9
Cc1ccc(C)c(-n2c(=O)c(C#N)cc3c(=O)n4ccccc4nc32)c1 | 2 | 28* | 2 | 6 | 1 | -2

Screens: PubChem, The Scripps Research Institute Molecular Screening Center
